Source: ChEMBL document CHEMBL4428072, “Pharmacophore Model To Discover OX1 and OX2 Orexin Receptor Ligands” (J Med Chem, 2016)
Active and inactive are the calls of the source. No cut-off for these calls is given here.

Assays:
CHO = assay: Induction Ca2+ levels in CHO cells at 1 uM by FLIPR calcium 4 assay; format: functional, cell-based; details: Cricetulus griseus
Outline: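 Control CHO cells lacking orexin receptors, loaded with Calcium 4 dye in HBM + probenecid for 60 min at 37 °C. Compound added (1 and 10 μM) and the Ca2+ fluorescence response read at 485/525 nm at 37 °C.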

[1] = target: T1, Orexin/Hypocretin receptor type 1 (Homo sapiens) (UniProt O43613); assay: Agonist activity at human OX1 receptor expressed in […] assessed as induction of Ca2+ elevation at 10 uM after 30 mins by FLIPR calcium 4 assay relative to orexin-A; format: functional, cell-based
T1 sequence (whole entry): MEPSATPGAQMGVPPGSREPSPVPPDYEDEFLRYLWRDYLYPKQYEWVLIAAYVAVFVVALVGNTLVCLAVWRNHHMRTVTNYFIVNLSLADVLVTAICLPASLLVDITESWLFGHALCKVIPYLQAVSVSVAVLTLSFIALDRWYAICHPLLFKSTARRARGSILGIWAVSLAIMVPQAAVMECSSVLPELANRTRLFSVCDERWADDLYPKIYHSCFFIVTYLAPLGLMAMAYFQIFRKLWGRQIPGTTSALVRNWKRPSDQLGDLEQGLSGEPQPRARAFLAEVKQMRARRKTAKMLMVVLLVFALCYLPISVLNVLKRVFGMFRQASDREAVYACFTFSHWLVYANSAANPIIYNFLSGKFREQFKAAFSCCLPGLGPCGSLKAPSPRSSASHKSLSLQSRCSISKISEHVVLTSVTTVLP
Outline: (§1)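 CHO-hOX1 or CHO-hOX2 cells plated overnight at 1.5 × 10^4 cells/well, loaded with Calcium 4 dye in HBM + probenecid for 60 min at 37 °C. Fluorescence read at 485/525 nm, 37 °C. 30 s baseline, then compound at 10 μM (tested twice in validation; thrice at 1 and 10 μM in quadruplicate in characterization). Response expressed as % of orexin-A maximal response; background response measured within each experiment.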

Orexin receptor type 2 [2] = target: T2, Orexin receptor type 2 (Homo sapiens, UniProt O43614); assay: Displacement of [125I]-orexin A from human OX2 receptor expressed in […] after 90 mins by scintillation counting
T2 sequence (O43614 whole entry): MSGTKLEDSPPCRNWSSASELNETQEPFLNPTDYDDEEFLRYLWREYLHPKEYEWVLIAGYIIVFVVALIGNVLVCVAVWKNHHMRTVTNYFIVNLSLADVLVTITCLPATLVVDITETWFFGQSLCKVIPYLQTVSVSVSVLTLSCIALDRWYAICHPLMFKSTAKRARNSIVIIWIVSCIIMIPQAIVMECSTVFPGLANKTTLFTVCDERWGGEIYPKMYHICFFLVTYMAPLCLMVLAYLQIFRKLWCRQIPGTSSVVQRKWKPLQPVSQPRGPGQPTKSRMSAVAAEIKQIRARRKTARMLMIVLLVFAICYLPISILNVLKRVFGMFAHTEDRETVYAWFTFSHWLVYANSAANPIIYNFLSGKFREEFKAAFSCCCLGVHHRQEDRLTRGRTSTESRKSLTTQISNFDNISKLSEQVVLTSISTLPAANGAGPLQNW
Outline: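 Intact CHO-hOX1 or CHO-hOX2 cells in HBM + 0.1% stripped BSA + 30 μM dyngo 4a, preincubated 10 min (10 μM antagonist used to define nonspecific binding). 0.05 nM [125I]-orexin-A added with compound (10 nM–100 μM, 10-fold series). Incubated 90 min at room temperature, wells dried, scintillation counted. At least three experiments; IC50/Ki by nonlinear fitting.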

[3] = target: T3, Orexin receptor type 2 (Homo sapiens) (UniProt O43614); assay: Agonist activity at human OX2 receptor expressed in […] assessed as induction of Ca2+ elevation at 10 uM after 30 mins by FLIPR calcium 4 assay relative to orexin-A; format: functional, cell-based; outline: as §1
T3 sequence (whole entry): T2 sequence (O43614 whole entry)

[4] = target: T1, Orexin/Hypocretin receptor type 1 (Homo sapiens); assay: Agonist activity at human OX1 receptor expressed in CHO cells assessed as induction of Ca2+ elevation at 5 uM after 2 mins by FLIPR calcium 4 assay relative to orexin-A; format: functional, cell-based
Outline: (§2)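 Screening in CHO-hOX1 or CHO-hOX2 cells loaded with Calcium 4 dye in HBM (137 mM NaCl, 20 mM Hepes, 1 mM CaCl2, pH 7.4) + probenecid. Fluorescence at 485/525 nm, 37 °C. 30 s baseline, compound added to 5 μM final and read for 120 s; the delayed response was read 30 min after addition for 30 s. Tested once in triplicate; % of full orexin-A activation.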

[5] = target: T3, Orexin receptor type 2 (Homo sapiens); assay: Agonist activity at human OX2 receptor expressed in CHO cells assessed as induction of Ca2+ elevation at 5 uM after 2 mins by FLIPR calcium 4 assay relative to orexin-A; format: functional, cell-based; outline: as §2
[6] = target: T1, Orexin/Hypocretin receptor type 1 (Homo sapiens); assay: Agonist activity at human OX1 receptor expressed in CHO cells assessed as induction of Ca2+ elevation at 5 uM after 30 mins by FLIPR calcium 4 assay relative to orexin-A; format: functional, cell-based; outline: as §2
[7] = target: T1, Orexin/Hypocretin receptor type 1 (Homo sapiens); assay: Displacement of [125I]-orexin A from human OX1 receptor expressed in […] at 10 uM after 90 mins by scintillation counting
[8] = target: T1, Orexin/Hypocretin receptor type 1 (Homo sapiens); assay: Agonist activity at human OX1 receptor expressed in […] assessed as induction of Ca2+ elevation at 10 uM after 30 mins by FLIPR back ground response; format: functional, cell-based; outline: as §1
[9] = target: T3, Orexin receptor type 2 (Homo sapiens); assay: Agonist activity at human OX2 receptor expressed in […] assessed as induction of Ca2+ elevation at 10 uM after 30 mins by FLIPR back ground response; format: functional, cell-based; outline: as §1
[10] = target: T3, Orexin receptor type 2 (Homo sapiens); details: CHO, at 10 µM
[11] = target: T4, Orexin/Hypocretin receptor type 1 (Homo sapiens, UniProt O43613); assay: Antagonist activity at human OX1 receptor expressed in […] assessed as inhibition of orexin A-induced Ca2+ elevation after 30 mins in presence of orexin A by FLIPR calcium 4 assay; format: functional, cell-based
T4 sequence (O43613 whole entry): T1 sequence (whole entry)
Outline: (§3)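 Functional inhibition in CHO-hOX1 or CHO-hOX2 cells. Antagonist (10 nM–100 μM, 10-fold series) preincubated 10 min at 37 °C, then 0.3 nM orexin-A added. Ca2+ measured with Calcium 4 dye at 485/525 nm. Ki derived from inhibition of the orexin-A response. Three independent experiments in quadruplicate; mean ± SEM.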

[12] = target: T1, Orexin/Hypocretin receptor type 1 (Homo sapiens); assay: Antagonist activity at human OX1 receptor expressed in CHO cells assessed as inhibition of orexin A-induced Ca2+ elevation at 5 uM after 30 mins by FLIPR calcium 4 assay; format: functional, cell-based
Outline: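 Screening second round: after the 5 μM compound agonist read in CHO-hOX1 cells, 0.3 nM orexin-A was added at 30 s to all wells and the inhibition of the Ca2+ response was read by Calcium 4 fluorescence at 37 °C. Vehicle controls were included in each column. Tested once in triplicate.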

[13] = target: T1, Orexin/Hypocretin receptor type 1 (Homo sapiens); assay: Agonist activity at human OX1 receptor expressed in CHO cells assessed as induction of Ca2+ elevation at 10 uM after 30 mins in presence of TCS-1102 by FLIPR calcium 4 assay relative to orexin-A; format: functional, cell-based
Outline: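 Agonist Ca2+ read in CHO-hOX1 or CHO-hOX2 cells loaded with Calcium 4 dye at 37 °C. Compound at 10 μM was added with or without 10 μM orexin antagonist to define the receptor-specific response. Expressed as % of full orexin-A response, taken from orexin-A concentration–response curves run in each experiment.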

Orexin receptor type 2 [14] = target: T2, Orexin receptor type 2; assay: Antagonist activity at human OX2 receptor expressed in […] assessed as inhibition of orexin A-induced Ca2+ elevation […] in presence of orexin A by FLIPR calcium 4 assay; format: functional, cell-based; outline: as §3
[15] = target: T1, Orexin/Hypocretin receptor type 1 (Homo sapiens); assay: Ratio of Ki for human OX1 receptor expressed in […] assessed as inhibition of orexin A-induced Ca2+ elevation to Ki for human OX1 receptor expressed in CHO cells by [125I]-orexin A displacement assay
[16] = target: T3, Orexin receptor type 2 (Homo sapiens); details: CHO, at 5 µM

Row | SMILES | Activity (CHO) | Activity [1] [%] | IC50 (Orexin receptor type 2 [2]) [nM] | Ki (Orexin receptor type 2 [2]) [nM] | Activity [3] [%] | Activity [4] | Activity [5] | Activity [6] | inhibition [7] [%] | fold change (FC) [8] | fold change (FC) [9] | inhibition [10] [%] | Ki [11] [nM] | inhibition [12] [%] | Activity [13] [%] | Ki (Orexin receptor type 2 [14]) [nM] | Ratio Ki [15] | inhibition [16] [%]
1 | COc1ccccc1OCCNC[C@@H](O)COc1cccc2[nH]c3ccccc3c12 [(R)-Carvedilol] | inactive | 6.3 | 900 | 1400 | 1 to 3.7 | Active | Active | Active | > 70 | 3.3 | 1.4 to 2.2 | > 70 |  |  |  |  |  | 
2 | Cc1cccc2c1[nH]c1nc(N/N=C\c3c4ccccc4cc4ccccc34)nnc12 |  |  |  |  |  |  |  | Active | > 50 |  |  |  | 16200 | > 20 |  |  |  | 
3 | CC(/C=C/c1ccccc1)=N/Nc1nc(Nc2ccccc2)nc(-n2nc(C)cc2C)n1 | inactive | 5.4 | 11800 | 17800 | 1 to 3.7 | Active | Active | Active | 20 to 40 | 2.8 | 1.4 to 2.2 | 20 to 40 |  |  | 2.1 |  |  | 
4 | COc1ccc(CCNC(=O)Cn2c(-c3nonc3N)nc3ccccc32)cc1OC |  |  | 500 | 800 |  |  |  | Active | > 50 |  |  | > 50 | 13100 | > 20 |  | 900 | 2 to 9 | > 20
5 | CCOC(=O)c1c(NC(=O)C(C)Sc2nnc(CNC(=O)c3cc(OC)cc(OC)c3)n2-c2ccccc2OC)sc2c1CCC2 (centres undefined) |  |  | 700 | 1100 |  |  |  | Active | > 50 |  |  | > 50 | 7000 | > 20 |  | 1000 | 2 to 9 | > 20
